Measured values as given in ChEMBL document CHEMBL1145471, “Small molecule regulators of autophagy identified by an image-based high-throughput screen” (Proc Natl Acad Sci U S A, 2007).

Assays:
Format in all cases: functional
H4 [1] = experiment: Increase in light chain 3-GFP+ autophagosome vesicle intensity per cell in human H4 cells at 5.0 uM after 24 hrs by high throughput fluorescence microscopy relative to control
How it was run: (§1)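 H4 cells stably expressing LC3-GFP were grown in DMEM with 10% FBS and 2 mM L-glutamine at 37°C, 5% CO2. They were exposed to each compound for 24 h, with DMSO as negative and rapamycin as positive control. Cells were then fixed in 4% paraformaldehyde and stained with 3 μg/ml DAPI. High-throughput fluorescence imaging scored LC3-GFP spot number, size and intensity, expressed relative to DMSO. Mean ± SD of triplicates; experiments repeated three times.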

H4 [2] = experiment: Decrease in FYVE-RFP+ vesicle intensity per cell in human H4 cells after 8 hrs relative to control; set-up: concentration or dose not given beside the values
How it was run: (§2)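 H4 cells stably expressing FYVE-RFP (H4-FYVE), grown in DMEM with 10% FBS, penicillin/streptomycin and 2 mM L-glutamine at 37°C, 5% CO2, seeded in 96-well plates and exposed to compound. Fixed in 4% paraformaldehyde, nuclei stained with 3 μg/ml DAPI, FYVE-RFP+ vesicles quantified by high-throughput fluorescence microscopy against DMSO control. Triplicate wells, mean ± SD.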

H4 [3] = experiment: Increase in long-lived protein degradation in human H4 cells after 4 hrs relative to control; set-up: concentration or dose not given beside the values
H4 [4] = experiment: Increase in long-lived protein degradation in human H4 cells after 1 hr relative to control; set-up: concentration or dose not given beside the values
H4 [5] = experiment: Increase in long-lived protein degradation in human H4 cells after 2 hrs relative to control; set-up: concentration or dose not given beside the values
H4 [6] = experiment: Decrease in FYVE-RFP+ vesicle intensity per cell in human H4 cells after 4 hrs relative to control; set-up: concentration or dose not given beside the values; how it was run: as §2
H4 [7] = experiment: Increase in light chain 3-GFP+ autophagosome vesicle number per cell in human H4 cells at 5.0 uM after 24 hrs by high throughput fluorescence microscopy relative to control; how it was run: as §1
H4 [8] = experiment: Induction of light chain 3-GFP level in human H4 cells at 5.0 uM after 24 hrs by high throughput fluorescence microscopy relative to control
How it was run: (§3)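 H4 cells stably expressing LC3-GFP, kept in DMEM/10% FBS at 37°C, 5% CO2, were seeded in 96-well plates and exposed to compound for 24 h. Cells were then fixed in 4% paraformaldehyde and stained with 3 μg/ml DAPI. Automated fluorescence microscopy scored the number, size and intensity of LC3-GFP spots. Values are percent of DMSO wells, in triplicate, mean ± SD. Rapamycin served as positive control.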

H4 [9] = experiment: Increase in long-lived protein degradation in human H4 cells after 24 hrs relative to control; set-up: concentration or dose not given beside the values
H4 [10] = experiment: Decrease in FYVE-RFP+ vesicle intensity per cell in human H4 cells after 2 hrs relative to control; set-up: concentration or dose not given beside the values; how it was run: as §2
H4 [11] = experiment: Increase in light chain 3-GFP+ autophagosome vesicle area per cell in human H4 cells at 5.0 uM after 24 hrs by high throughput fluorescence microscopy relative to control
How it was run: (§4)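 H4 cells stably expressing LC3-GFP, seeded in 96-well plates and exposed to compound for 24 h; screening concentrations were 3–12 μM, with rapamycin 0.22 μM and bafilomycin A1 0.40 μM. Cells fixed in 4% paraformaldehyde and stained with 3 μg/ml DAPI. Number, size and intensity of LC3-GFP spots measured by high-throughput fluorescence microscopy and expressed as percent of DMSO-treated wells. Rapamycin was the positive control. Triplicate wells, mean ± SD; experiments repeated three times.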

H4 [12] = experiment: Increase in light chain 3-GFP+ autophagosome vesicle intensity per cell in human H4 cells at 8.8 uM after 24 hrs by high throughput fluorescence microscopy relative to control; how it was run: as §1
H4 [13] = experiment: Increase in light chain 3-GFP+ autophagosome vesicle number per cell in human H4 cells at 8.8 uM after 24 hrs by high throughput fluorescence microscopy relative to control
How it was run: (§5)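 H4 cells stably expressing LC3-GFP, grown in DMEM with 10% FBS, penicillin/streptomycin and 2 mM L-glutamine at 37°C, 5% CO2. Cells were seeded in 96-well plates and exposed to library compounds at 3–12 μM for 24 h, then fixed in 4% paraformaldehyde and stained with 3 μg/ml DAPI. LC3-GFP spot number, size and intensity were measured by high-throughput fluorescence microscopy and expressed relative to DMSO. Triplicates, mean ± SD.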

H4 [14] = experiment: Effect on FYVE-RFP+ vesicle intensity per cell in human H4 cells after 2 hrs relative to control; set-up: concentration or dose not given beside the values; how it was run: as §2
H4 [15] = experiment: Effect on FYVE-RFP+ vesicle intensity per cell in human H4 cells after 8 hrs relative to control; set-up: concentration or dose not given beside the values; how it was run: as §2
H4 [16] = experiment: Effect on FYVE-RFP+ vesicle intensity per cell in human H4 cells after 4 hrs relative to control; set-up: concentration or dose not given beside the values; how it was run: as §2
H4 [17] = experiment: Induction of light chain 3-GFP level in human H4 cells at 8.8 uM after 24 hrs by high throughput fluorescence microscopy relative to control; how it was run: as §5
H4 [18] = experiment: Increase in light chain 3-GFP+ autophagosome vesicle area per cell in human H4 cells at 8.8 uM after 24 hrs by high throughput fluorescence microscopy relative to control; how it was run: as §4
H4 [19] = experiment: Increase in light chain 3-GFP+ autophagosome vesicle intensity per cell in human H4 cells at 0.4 uM after 24 hrs by high throughput fluorescence microscopy relative to control
How it was run: (§6)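 H4 cells stably expressing LC3-GFP, seeded in 96-well plates and exposed to compound for 24 h; fixed in 4% paraformaldehyde, nuclei stained with 3 μg/ml DAPI. Automated fluorescence microscopy scored number, size and intensity of LC3-GFP spots; values expressed relative to DMSO-treated wells, rapamycin positive control. Triplicate wells, mean ± SD; experiments repeated three times.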

H4 [20] = experiment: Increase in light chain 3-GFP+ autophagosome vesicle area per cell in human H4 cells at 0.4 uM after 24 hrs by high throughput fluorescence microscopy relative to control; how it was run: as §6
H4 [21] = experiment: Increase in light chain 3-GFP+ autophagosome vesicle number per cell in human H4 cells at 0.4 uM after 24 hrs by high throughput fluorescence microscopy relative to control; how it was run: as §6
H4 [22] = experiment: Induction of light chain 3-GFP level in human H4 cells at 0.4 uM after 24 hrs by high throughput fluorescence microscopy relative to control; how it was run: as §3
H4 [23] = experiment: Increase in light chain 3-GFP+ autophagosome vesicle area per cell in human H4 cells at 8.5 uM after 24 hrs by high throughput fluorescence microscopy relative to control; how it was run: as §4
H4 [24] = experiment: Increase in light chain 3-GFP+ autophagosome vesicle number per cell in human H4 cells at 8.5 uM after 24 hrs by high throughput fluorescence microscopy relative to control; how it was run: as §5
H4 [25] = experiment: Increase in light chain 3-GFP+ autophagosome vesicle intensity per cell in human H4 cells at 8.5 uM after 24 hrs by high throughput fluorescence microscopy relative to control; how it was run: as §1
H4 [26] = experiment: Induction of light chain 3-GFP level in human H4 cells at 8.5 uM after 24 hrs by high throughput fluorescence microscopy relative to control; how it was run: as §5
H4 [27] = experiment: Induction of light chain 3-GFP level in human H4 cells at 4.9 uM after 24 hrs by high throughput fluorescence microscopy relative to control; how it was run: as §3
H4 [28] = experiment: Increase in light chain 3-GFP+ autophagosome vesicle intensity per cell in human H4 cells at 4.9 uM after 24 hrs by high throughput fluorescence microscopy relative to control; how it was run: as §6
H4 [29] = experiment: Increase in light chain 3-GFP+ autophagosome vesicle area per cell in human H4 cells at 4.9 uM after 24 hrs by high throughput fluorescence microscopy relative to control; how it was run: as §6
H4 [30] = experiment: Increase in light chain 3-GFP+ autophagosome vesicle number per cell in human H4 cells at 4.9 uM after 24 hrs by high throughput fluorescence microscopy relative to control; how it was run: as §3

Question: Which results are given for OCCN(CCO)c1nc(N2CCCCC2)c2nc(N(CCO)CCO)nc(N3CCCCC3)c2n1 [DIPYRIDAMOLE]?
Answer: Activity (H4 [1]): 213.63%; Activity (H4 [2]): 32.54%; Activity (H4 [3]): 81.07%; Activity (H4 [4]): 82.64%; Activity (H4 [5]): 79.22%; Activity (H4 [6]): 30.25%; Activity (H4 [7]): 170.2%; Activity (H4 [8]): 158.96%; Activity (H4 [9]): 79.08%; Activity (H4 [10]): 32.22%; Activity (H4 [11]): 199.02%

Question: Which results are given for O=C(/C=C/c1ccc(O)c(O)c1)OCCc1ccccc1 [CAFFEIC ACID PHENETHYL ESTER]?
Answer: Activity (H4 [12]): 150.18%; Activity (H4 [13]): 147.15%; Activity (H4 [3]): 120.18%; Activity (H4 [4]): 122.08%; Activity (H4 [5]): 128.4%; Activity (H4 [14]): 86.89%; Activity (H4 [9]): 106.53%; Activity (H4 [15]): 69.14%; Activity (H4 [16]): 71.17%; Activity (H4 [17]): 146.2%; Activity (H4 [18]): 160.43%

Question: CO/C1=C\C(C)=C\[C@@H](C)[C@@H](O)[C@@H](C)C/C(C)=C/C=C/[C@H](OC)[C@@H]([C@@H](C)[C@@H](O)[C@H](C)[C@@]2(O)C[C@@H](O)[C@H](C)[C@@H](C(C)C)O2)OC1=O [BAFILOMYCIN A1] was tested. Which Activity (H4 [19]) did it give?
Answer: The Activity was 4027.54%.

Question: And the Activity (H4 [20])?
Answer: The Activity was 1608.62%.

Question: And the Activity (H4 [21])?
Answer: Its Activity is 691.15%.

Question: What about the Activity (H4 [22]) of the same molecule?
Answer: Its Activity is 71.96%.

Question: With Cc1coc2c1C(=O)C(=O)c1c-2ccc2c1CCCC2(C)C [TANSHINONE IIA] as the molecule, how does the Activity (H4 [23]) read?
Answer: The Activity was 264.51%.

Question: What about the Activity (H4 [24]) of the same molecule?
Answer: The Activity was 210.24%.

Question: What about the Activity (H4 [25]) of the same molecule?
Answer: Its Activity is 273.72%.

Question: And the Activity (H4 [26])?
Answer: The Activity was 79.77%.

Question: Which results are given for C=C1[C@@H](C)[C@H]2[C@H](Cc3ccccc3)NC(=O)[C@]23[C@H](OC(C)=O)/C=C/[C@@](C)(O)C(=O)[C@@H](C)C/C=C/[C@H]3[C@@H]1O [CYTOCHALASIN D]?
Answer: Activity (H4 [27]): 71.84%; Activity (H4 [28]): 378.77%; Activity (H4 [29]): 306.27%; Activity (H4 [30]): 258.44%
